HCV NS3 hel inh: HCV NS3 helicase inhibition. NS3 helicase DNA unwinding, Cy5 molecular beacon fluorescence. inhibition, % at 10.9 µM. 290,000 compounds, 0.56% hits. AID 1800;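 active = inhibition above the mean of all tested compounds plus 3 SD, set per campaign, cut at about 35% in these data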;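 note: 0% = DMSO wells and 100% = thioflavine S control wells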
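Assay system – hepatitis C virus NS3 helicase domain fragment enzyme · Buffer or medium – MOPS pH 6.5, MgCl2, DTT, Tween20, BSA · Reagent – Cy5/quencher beacon DNA duplex and ATP to start · Compound – single 10.9 µM dose · Timing – 1 h at 25 °C · Technique – Cy5 beacon fluorescence read at start and 1 h · Measure – % inhibition of unwinding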
DNA FID counter: displaces DNA intercalator in HCV helicase counter-screen; DNA fluorescent intercalator displacement, fluorescence; inhibition, % at 7.9 µM; 290,000 compounds, 0.17% hits; AID 1845; in the data active = inhibition above about 37%;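 note: 0% = vehicle and 100% = reference compound; higher means more ethidium bromide displaced from hairpin DNA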
IMP-1 inh: inhibitors of Pseudomonas aeruginosa IMP-1 metallo-beta-lactamase; purified IMP-1, nitrocefin hydrolysis, epi-absorbance fluorescence; inhibition, % at 5.6 µM; 290,000 compounds, 0.45% hits;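 active = inhibition above the mean plus 3 SD of all compounds in the same screening run, cut at about 4.5% in these data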;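 note: 0% = IMP-1 with DMSO and 100% = DMSO wells lacking enzyme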
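System – purified recombinant IMP-1 beta-lactamase · Input – IMP-1 dispensed at 0.2 nM · Timing – 15 min preincubation plus 25 min reaction at 25 °C · Signal – Epi-absorbance fluorescence, 480 nm excitation, 530 nm emission · Measure – percent IMP-1 inhibition derived from blank-referenced optical density · Controls – Enzyme-plus-DMSO low control, enzyme-free DMSO high control · Replication – singlicate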
UBC9 SUMO inh: inhibitors of human SUMOylation (UBC9); HTRF SUMOylation assay, SAE1/SAE2 + UBC9, in vitro; inhibition, % at 35 µM; 290,000 compounds, 0.36% hits; in the data active = inhibition above about 50%, passing the limit was not always enough
Target sequence (P63279 whole entry, looked up): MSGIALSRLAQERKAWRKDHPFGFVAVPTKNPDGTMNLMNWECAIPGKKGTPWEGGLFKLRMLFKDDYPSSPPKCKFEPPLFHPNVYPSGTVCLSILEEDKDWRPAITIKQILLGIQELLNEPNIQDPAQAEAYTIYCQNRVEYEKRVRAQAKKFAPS
VIM-2 inh: inhibitors of Pseudomonas aeruginosa VIM-2 metallo-beta-lactamase; inhibition, % at 5.6 µM; purified VIM-2, nitrocefin hydrolysis, epi-absorbance fluorescence; 290,000 compounds, 0.89% hits;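 active = inhibition above the mean of all tested compounds plus 3 SD, cutoff set per screening run, cut at about 7.5% in these data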;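 note: red hydrolysis product quenches plate fluorescence so inhibitors raise well fluorescence; 0% = enzyme with DMSO and 100% = DMSO without enzyme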
Starred values were filed as active, the others as inactive. Most compounds without a hit are left out; they make up all but 2.1% or so of the library.

Results for COC(=O)c1c(C(=O)OC)c(-c2ccc(Br)cc2)n2c1CS(=O)C2 (stereo not given) ?
HCV NS3 hel inh: 5; DNA FID counter: -13; IMP-1 inh: -5; UBC9 SUMO inh: -6; VIM-2 inh: -3

Results for CCN(CC)CCNC(=S)Nc1ccc2nc(N3CCOCC3)cc(C)c2c1 ?
HCV NS3 hel inh: 11; DNA FID counter: 15; IMP-1 inh: -2; UBC9 SUMO inh: 32; VIM-2 inh: 0

Results for CCOc1ccc(CCNC(=O)COC(=O)c2c(C)nn(-c3ccccc3)c2C)cc1OCC ?
HCV NS3 hel inh: -4; DNA FID counter: -59; IMP-1 inh: -1; UBC9 SUMO inh: -5; VIM-2 inh: -2

How did CN(C)c1ccc(N2C(=O)CSC2=S)cc1 do in these assays?
HCV NS3 hel inh: 30; DNA FID counter: -2; IMP-1 inh: 0; UBC9 SUMO inh: 73*; VIM-2 inh: -1

What do the screens show for `CCOC(=O)c1c(C)[nH]c(C)c1C(=O)COC(=O)CNC(=O)c1ccc(OCC)cc1`?
HCV NS3 hel inh: -6; DNA FID counter: -20; IMP-1 inh: 4.7*; UBC9 SUMO inh: -1; VIM-2 inh: -2

How did O=C(COC(=O)c1ccccc1Br)NCCC1=CCCCC1 do in these assays?
HCV NS3 hel inh: -5; DNA FID counter: -23; IMP-1 inh: -3; UBC9 SUMO inh: 22; VIM-2 inh: -2

Results for COc1ccc(OC)c(NC(=O)CN2CCc3ccccc3C2)c1 ?
HCV NS3 hel inh: 11; DNA FID counter: -25; IMP-1 inh: -2; UBC9 SUMO inh: 12; VIM-2 inh: 0

How did CC(C)C(=O)Nc1nnc(CSCc2ccccc2F)s1 do in these assays?
HCV NS3 hel inh: 5; DNA FID counter: -8; IMP-1 inh: -1; UBC9 SUMO inh: -2; VIM-2 inh: 10*

What do the screens show for `COc1ccc(CNC(=O)CNC(=O)c2c(C)nn(C)c2Cl)cc1`?
HCV NS3 hel inh: -5; DNA FID counter: -3; IMP-1 inh: -2; UBC9 SUMO inh: -8; VIM-2 inh: -3

What do the screens show for `CCCCC(NC(=O)Cc1c(C)c2cc3c(-c4ccccc4)coc3c(C)c2oc1=O)C(=O)O` (stereo not given)?
HCV NS3 hel inh: -7; DNA FID counter: -16; IMP-1 inh: -4; UBC9 SUMO inh: 9; VIM-2 inh: 8.5*

What do the screens show for `CCC(Cc1ccccc1)NC(=O)CCc1ccccc1` (stereo not given)?
HCV NS3 hel inh: -2; DNA FID counter: -14; IMP-1 inh: 0; UBC9 SUMO inh: 12; VIM-2 inh: 1

How did CCN(CC)C(=O)COc1ccc2c3c(c(=O)oc2c1C)CCCC3 do in these assays?
HCV NS3 hel inh: 0; DNA FID counter: -23; IMP-1 inh: 0; UBC9 SUMO inh: -1; VIM-2 inh: 8.0*

What do the screens show for `Cc1ccc(OCC(O)Cn2c(=N)n(Cc3ccccc3)c3ccccc32)cc1` (stereo not given)?
HCV NS3 hel inh: -34; DNA FID counter: 21; IMP-1 inh: -2; UBC9 SUMO inh: 4; VIM-2 inh: -2

Results for CCCCCc1ccc(OCCCC[n+]2ccc(C)cc2)c(CCCCC)c1 ?
HCV NS3 hel inh: -24; DNA FID counter: 37*; IMP-1 inh: -4; UBC9 SUMO inh: -5; VIM-2 inh: -5

Results for O=C(NCCc1ccccc1)c1coc(=O)c(Br)c1 ?
HCV NS3 hel inh: 4; DNA FID counter: -2; IMP-1 inh: -1; UBC9 SUMO inh: 2; VIM-2 inh: -1

Results for CC(=O)Nc1ccc(S(=O)(=O)N2CCC(N3CCCCCC3)CC2)cc1 ?
HCV NS3 hel inh: -3; DNA FID counter: 2; IMP-1 inh: -5; UBC9 SUMO inh: 5; VIM-2 inh: -2

Results for Cc1ccc(-n2nc3c(N4CCC(C(=O)NCCc5ccco5)CC4)nnc(C)c3c2C)cc1 ?
HCV NS3 hel inh: -22; DNA FID counter: 5; IMP-1 inh: 0; VIM-2 inh: 4

How did CSCC[C@H](NC(=O)N1CCn2c1nc1ccccc12)C(=O)NCc1ccc(F)cc1 do in these assays?
HCV NS3 hel inh: 24; DNA FID counter: 19; IMP-1 inh: 51*; UBC9 SUMO inh: -12; VIM-2 inh: -2

How did CCN(CC)CCn1c(=N)n(CC(O)COc2cccc(C)c2)c2ccccc21 (stereo not given) do in these assays?
HCV NS3 hel inh: -19; DNA FID counter: 33; IMP-1 inh: -4; UBC9 SUMO inh: 16; VIM-2 inh: -1

Results for CCC(C)(C)NC(=O)C(c1ccc(C)o1)N(Cc1cccs1)C(=O)Cn1nnc2ccccc21 (stereo not given) ?
HCV NS3 hel inh: 10; DNA FID counter: -22; IMP-1 inh: 10.0*; UBC9 SUMO inh: 29; VIM-2 inh: -4

Results for CCN(CC)CCNC(=S)Nc1ccc2nc(N3CCCC3)cc(C)c2c1 ?
HCV NS3 hel inh: -1; DNA FID counter: 49*; IMP-1 inh: -1; UBC9 SUMO inh: 7; VIM-2 inh: -1

What do the screens show for `Fc1ccc(-c2cc(C(F)(F)F)nc(-n3cccn3)n2)cc1`?
HCV NS3 hel inh: -9; DNA FID counter: -12; IMP-1 inh: -4; UBC9 SUMO inh: 0; VIM-2 inh: 6

What do the screens show for `CC(c1ccccc1)n1cnc2ccccc2c1=O` (stereo not given)?
HCV NS3 hel inh: -8; DNA FID counter: -5; IMP-1 inh: -2; UBC9 SUMO inh: 7; VIM-2 inh: -2

How did Cc1ccc(C)c(NC(=S)NCCc2ccc(F)cc2)c1 do in these assays?
HCV NS3 hel inh: 7; DNA FID counter: -8; IMP-1 inh: 20*; UBC9 SUMO inh: -9; VIM-2 inh: -2

What do the screens show for `Cc1ccc(-n2nc3c(N4CCC(C(=O)N5CCC(C(N)=O)CC5)CC4)nnc(C)c3c2C)cc1`?
HCV NS3 hel inh: 5; DNA FID counter: 7; IMP-1 inh: -3; UBC9 SUMO inh: 15; VIM-2 inh: 1

How did N=c1n(Cc2ccc(Cl)cc2)c2ccccc2n1CC(O)COc1ccccc1 (stereo not given) do in these assays?
HCV NS3 hel inh: -44; DNA FID counter: 43*; IMP-1 inh: -3; UBC9 SUMO inh: -12; VIM-2 inh: -4

What do the screens show for `CCN1CCN(C(=O)C2CCN(c3nnc(C)c4c(C)n(-c5ccc(C)cc5)nc34)CC2)CC1`?
HCV NS3 hel inh: -8; DNA FID counter: 43*; IMP-1 inh: 1; UBC9 SUMO inh: 14; VIM-2 inh: 9.1*

Results for N#CC(c1nc2ccccc2nc1N1CCCCC1)S(=O)(=O)c1ccc(Cl)cc1 (stereo not given) ?
UBC9 SUMO inh: 75*

How did Cc1cccn2c(=O)c3cc(C(=O)NCC4CCCO4)c(=N)n(C4CCCC4)c3nc12 (stereo not given) do in these assays?
HCV NS3 hel inh: 5; DNA FID counter: -6; IMP-1 inh: -3; UBC9 SUMO inh: 23; VIM-2 inh: 11*

Results for COc1cc(/C=C2\SC(=O)N(c3cccc(Cl)c3)C2=O)cc([N+](=O)[O-])c1O ?
HCV NS3 hel inh: 23; DNA FID counter: -12; IMP-1 inh: 4; UBC9 SUMO inh: 82*; VIM-2 inh: -4

What do the screens show for `COc1ccc(OC)c(-c2cc(C(=O)NCCCn3ccnc3)no2)c1`?
HCV NS3 hel inh: -16; DNA FID counter: 19; IMP-1 inh: 0; UBC9 SUMO inh: -20; VIM-2 inh: 8.4*

Source: PubChem
